Test results: PMC6030940 (International Journal of Nanomedicine, 2018)
“Also recorded” adds a separate entry of the source. Values belong to the compound of their own block, whether it stands above or below them.

How the values were obtained:
[1] = tested on: Pgp expression in kidney cancer cells; conditions: 5 ng/mL, 72 h; cited from earlier work
Pgp [2] = target: T1, Pgp (Homo sapiens, UniProt P08183); test: Cellular uptake of Rhodamine123 by MDCK-MDR1 cells; format: cell-based; conditions: 37°C, 90 min, Figure 2
T1 sequence (P08183 whole entry): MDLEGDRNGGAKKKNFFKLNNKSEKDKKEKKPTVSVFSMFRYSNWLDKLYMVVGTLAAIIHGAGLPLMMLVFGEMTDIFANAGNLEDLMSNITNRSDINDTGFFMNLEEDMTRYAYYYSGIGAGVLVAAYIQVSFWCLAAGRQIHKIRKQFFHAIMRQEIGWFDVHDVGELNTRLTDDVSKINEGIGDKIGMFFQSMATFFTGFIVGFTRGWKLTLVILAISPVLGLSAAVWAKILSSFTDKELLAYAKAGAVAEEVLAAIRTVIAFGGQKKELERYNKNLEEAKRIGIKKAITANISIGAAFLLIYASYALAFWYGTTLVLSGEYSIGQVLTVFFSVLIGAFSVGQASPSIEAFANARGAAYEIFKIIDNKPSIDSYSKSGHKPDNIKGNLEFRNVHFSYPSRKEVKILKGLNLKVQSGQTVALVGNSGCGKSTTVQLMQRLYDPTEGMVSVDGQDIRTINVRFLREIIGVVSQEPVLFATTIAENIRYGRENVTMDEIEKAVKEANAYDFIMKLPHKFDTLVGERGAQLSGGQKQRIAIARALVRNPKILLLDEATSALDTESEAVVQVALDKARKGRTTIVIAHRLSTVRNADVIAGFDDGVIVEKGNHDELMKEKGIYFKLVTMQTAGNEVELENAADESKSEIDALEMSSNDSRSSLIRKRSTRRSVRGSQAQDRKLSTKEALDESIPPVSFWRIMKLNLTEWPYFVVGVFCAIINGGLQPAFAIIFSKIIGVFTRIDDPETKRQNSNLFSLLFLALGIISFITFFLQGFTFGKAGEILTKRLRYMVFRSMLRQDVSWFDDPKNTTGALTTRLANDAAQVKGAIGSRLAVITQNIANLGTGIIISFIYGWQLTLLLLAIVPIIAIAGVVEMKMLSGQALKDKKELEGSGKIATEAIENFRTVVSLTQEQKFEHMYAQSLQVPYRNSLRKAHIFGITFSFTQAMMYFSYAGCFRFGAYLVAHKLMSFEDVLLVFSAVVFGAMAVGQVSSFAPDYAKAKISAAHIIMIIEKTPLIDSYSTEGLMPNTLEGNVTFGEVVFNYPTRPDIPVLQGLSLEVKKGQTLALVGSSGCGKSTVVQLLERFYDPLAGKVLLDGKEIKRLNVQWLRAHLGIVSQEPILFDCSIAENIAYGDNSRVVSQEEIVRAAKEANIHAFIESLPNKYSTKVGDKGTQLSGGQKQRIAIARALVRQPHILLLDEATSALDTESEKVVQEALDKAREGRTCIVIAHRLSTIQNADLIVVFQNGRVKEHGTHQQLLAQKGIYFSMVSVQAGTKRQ

[3] = no reference given; cited from earlier work
Caco-2 monolayer = conditions: previous study; cited from earlier work
Pgp [4] = target: T1, Pgp; test: Cellular uptake of BBR in MDCK-MDR1 cells; format: cell-based; conditions: BS20 8.1 µM, BBR 100 µM, 37°C, 90 min
[5] = tested on: Pgp protein expression in MDCK-MDR1 cells; test: Cellular Pgp protein expression, Western blotting; format: cell-based; conditions: BS20 5 or 10 µM, 3 h and 24 h
[6] = tested on: Pgp mRNA expression in MDCK-MDR1 cells; test: Pgp mRNA expression, real-time quantitative PCR; format: cell-based; conditions: normalized to GAPDH
In short: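 MDCK-MDR1 cells (DMEM, 10% FBS, 37°C, 5% CO2) were exposed to the test surfactant for 3 or 24 h. Total RNA was kit-extracted and reverse-transcribed with gDNA eraser. qPCR ran 95°C 30 s, then 40 cycles of 95°C 5 s and 60°C 30 s, followed by melt-curve analysis. Pgp expression was normalised to GAPDH by the 2−ΔΔCq method.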

[7] = tested on: intracellular ATP in MDCK-MDR1 cells; test: Intracellular ATP level, ATPlite luminescence assay; format: cell-based, canine; conditions: BS20 5 or 10 µM
In short: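 MDCK-MDR1 cells were seeded at 1 × 10^4 cells/well, left to adhere overnight, then exposed to the test surfactant at 5 or 10 μM for 3 or 24 h. Cells were lysed by three freeze-thaw cycles in lysis reagent. Substrate reagent was added and plates rocked 10 min at room temperature. ATPlite luminescence was read on a plate reader.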

[8] = Morphology and size by scanning electron microscopy; format: physicochemical; conditions: SEM images
In short: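 Samples were fixed on SEM stubs with double-sided adhesive tape and coated with Au. They were imaged by scanning electron microscopy at 15 kV acceleration voltage.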

human Pgp membrane = human Pgp membrane (Homo sapiens, UniProt P08183); test: Pgp ATPase activity, Pgp-Glo assay system; conditions: 37°C, 120 min
Sequence of human Pgp membrane (P08183 whole entry): as above

[9] = has been reported; cited from earlier work
MDCK-MDR1 cell monolayer = test: Bidirectional transport across MDCK-MDR1 cell monolayer; conditions: BBR in the presence of 10 µM verapamil
P-gp (MDR1) = test: as above; conditions: dog, MDCK-MDR1, pH 7.4
Pgp [10] = test: as above; conditions: dog, MDCK-MDR1, pH 7.4
Pgp mRNA in T84 cells = conditions: 10 µM, 72 h; cited from earlier work

Compound: C/C=C1\NC(=O)[C@H]2CSSCC/C=C/[C@H](CC(=O)N[C@H](C(C)C)C(=O)N2)OC(=O)[C@H](C(C)C)NC1=O [depsipeptide]
increased expression levels of Pgp [1]: 6.3 fold

Compound: D-α-Tocopherol polyethylene glycol 1000 succinate [TPGS]
effect on intracellular accumulation of Rho123 (Pgp [2]): most powerful nonionic surfactant with the function of Pgp inhibition
critical micelle concentration [3]: 0.02 mM

Compound: polyoxyethylene (23) lauryl ether [Brij-35]
permeation of bis(12)-hupyridone through Caco-2 monolayer (Caco-2 monolayer): significantly increase the permeation

increase of cellular uptake of BBR vs BBR group (Pgp [4]): 4.1 fold
size by SEM [8]: > 5 µm
stimulation of Pgp-ATPase activity vs normal control (basal level) (human Pgp membrane; BS20 5 µM): 3.5 fold
stimulation of Pgp-ATPase activity vs normal control (basal level) (human Pgp membrane; BS20 10 µM): 4.5 fold
Compound: polyoxyethylene (20) stearyl ether [BS20]
effect on intracellular accumulation of Rho123 (Pgp [2]): presented the most potency on increasing the intracellular accumulation of Rho123
Pgp protein expression [5]: no significant changes in Pgp protein expression
Pgp mRNA expression ([6]; BS20 5 µM, 3 h): 0.9 fold
Pgp mRNA expression ([6]; BS20 5 µM, 24 h): 2.3 fold
Pgp mRNA expression ([6]; BS20 10 µM, 3 h): 1.4 fold
Pgp mRNA expression ([6]; BS20 10 µM, 24 h): 3.8 fold
activity of intracellular ATP ([7]; 3 h): dose-dependently inhibited; also recorded: inhibited the activity of intracellular ATP
activity of intracellular ATP ([7]; 24 h): reversed to normal level
critical micelle concentration [3]: 0.006 mM

size by SEM [8]: 1–2 µm
absorptive quotient (AQ) (MDCK-MDR1 cell monolayer): 0.344
secretory quotient (SQ) (MDCK-MDR1 cell monolayer): 1.16
efflux ratio at 120 min, 10 µM (P-gp (MDR1)): 7.12
Papp A→B at 120 min, 10 µM (Pgp [10]): 0.4 ± 0.01 ×10⁻⁶ cm/s
Papp B→A at 120 min, 10 µM (Pgp [10]): 2.85 ± 0.04 ×10⁻⁶ cm/s
Compound: COc1ccc2cc3[n+](cc2c1OC)CCc1cc2c(cc1-3)OCO2 [BBR, Berberine]
oral bioavailability [9]: < 1%

Compound: CC(C)CN(C[C@@H](O)[C@H](Cc1ccccc1)NC(=O)O[C@H]1CCOC1)S(=O)(=O)c1ccc(N)cc1 [amprenavir]
increase of mRNA levels of Pgp (Pgp mRNA in T84 cells): 5.1 fold

Compound: C=C[C@H]1C[N@@]2CC[C@H]1C[C@@H]2[C@@H](O)c1ccnc2ccc(OC)cc12 [quinidine]
increase of mRNA levels of Pgp (Pgp mRNA in T84 cells): 3.8 fold
